What was measured:
[1] = tested on: patients with advanced cancer; experiment: Phase I dose-escalation safety and tolerability; format: in vivo, human
In short: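 Single-center oral once-daily escalation. Part A used 3+3 cohorts starting at 1/12th of the allometrically scaled rat LOAEL. Part B used single-patient cohorts, expanded to 3+3 after ≥Grade 2 drug-related toxicity in cycle 1. AEs were graded by NCI CTCAE v3. DLT was a treatment-related Grade ≥3 nonhematologic or Grade ≥4 hematologic cycle-1 AE. MTD was the next lower dose after ≥2 DLTs in a cohort.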

[2] = Phase I plasma pharmacokinetics of ENMD-1198 in cancer patients
[3] = single oral dose 425 mg/m^2/day, n=5

Compound: COc1cc2c(cc1C(N)=O)CC[C@@H]1[C@@H]2CC[C@]2(C)C=CC[C@@H]12 [ENMD-1198, 2-methoxyestra-1,3,5(10)16-tetraene-3-carboxamide]
- Drug-related Grade 3/4 toxicities ([1]; 5–425 mg/m^2/d dose range): No drug-related Grade 3/4 toxicities
- Recommended phase II dose (RP2D) ([1]; oral once daily): 425 mg/m^2/d
- Maximum tolerated dose (MTD) ([1]; oral once daily, cancer patients): 425 mg/m^2/day
- Life-threatening AEs or treatment-related deaths ([1]; whole study): No life-threatening AEs or treatment-related deaths
- Accumulation after multiple doses ([2]; human, in vivo): 3 fold
- Dose proportionality of plasma exposures ([2]; human, in vivo): increased proportionally with dose
- Mean terminal half-life ([2]; human, in vivo): 15 h
- Tmax ([2]; human, in vivo, po): 1 to 2 h
- AUC0–24hr ([2]; human, in vivo, po, 5 mg/m2): 312.35 ± 175.38 ng·h/mL
- Cmax ([2]; human, in vivo, po, 5 mg/m2): 68.75 ± 48.50 ng/mL
- Half-life ([2]; human, in vivo, po, 5 mg/m2): 12.16 ± 4.22 h
- Tmax ([2]; human, in vivo, po, 5 mg/m2): 1.25 ± 0.50 h
- AUC0–24hr ([2]; human, in vivo, po, 10 mg/m2): 1073.83 ± 156.28 ng·h/mL
- Cmax ([2]; human, in vivo, po, 10 mg/m2): 141.20 ± 28.47 ng/mL
- Half-life ([2]; human, in vivo, po, 10 mg/m2): 10.57 ± 4.42 h
- Tmax ([2]; human, in vivo, po, 10 mg/m2): 1.67 ± 0.58 h
- AUC0–24hr ([2]; human, in vivo, po, 20 mg/m2): 2138.07 ± 384.60 ng·h/mL
- Cmax ([2]; human, in vivo, po, 20 mg/m2): 418.66 ± 72.53 ng/mL
- Half-life ([2]; human, in vivo, po, 20 mg/m2): 11.03 ± 1.85 h
- Tmax ([2]; human, in vivo, po, 20 mg/m2): 1.33 ± 0.58 h
- AUC0–24hr ([2]; human, in vivo, po, 30 mg/m2): 3914.43 ± 1336.73 ng·h/mL
- Cmax ([2]; human, in vivo, po, 30 mg/m2): 677.80 ± 125.78 ng/mL
- Half-life ([2]; human, in vivo, po, 30 mg/m2): 19.45 ± 7.66 h
- Tmax ([2]; human, in vivo, po, 30 mg/m2): 1.00 ± 0.00 h
- AUC0–24hr ([2]; human, in vivo, po, 40 mg/m2): 3616.23 ± 1880.32 ng·h/mL
- Cmax ([2]; human, in vivo, po, 40 mg/m2): 675.83 ± 280.76 ng/mL
- Half-life ([2]; human, in vivo, po, 40 mg/m2): 8.98 ± 4.22 h
- Tmax ([2]; human, in vivo, po, 40 mg/m2): 1.33 ± 0.58 h
- AUC0–24hr ([2]; human, in vivo, po, 60 mg/m2): 4901.00 ng·h/mL
- Cmax ([2]; human, in vivo, po, 60 mg/m2): 1032.20 ng/mL
- Half-life ([2]; human, in vivo, po, 60 mg/m2): 11.82 h
- Tmax ([2]; human, in vivo, po, 60 mg/m2): 1.00 h
- AUC0–24hr ([2]; human, in vivo, po, 120 mg/m2): 10387.00 ng·h/mL
- Cmax ([2]; human, in vivo, po, 120 mg/m2): 1823.10 ng/mL
- Half-life ([2]; human, in vivo, po, 120 mg/m2): 10.66 h
- Tmax ([2]; human, in vivo, po, 120 mg/m2): 1.00 h
- AUC0–24hr ([2]; human, in vivo, po, 180 mg/m2): 14789.00 ng·h/mL
- Cmax ([2]; human, in vivo, po, 180 mg/m2): 2904.10 ng/mL
- Half-life ([2]; human, in vivo, po, 180 mg/m2): 29.80 h
- Tmax ([2]; human, in vivo, po, 180 mg/m2): 1.00 h
- AUC0–24hr ([2]; human, in vivo, po, 240 mg/m2): 16277.00 ng·h/mL
- Cmax ([2]; human, in vivo, po, 240 mg/m2): 2559.90 ng/mL
- Half-life ([2]; human, in vivo, po, 240 mg/m2): 16.15 h
- Tmax ([2]; human, in vivo, po, 240 mg/m2): 1.00 h
- AUC0–24hr ([2]; human, in vivo, po, 320 mg/m2): 42184.00 ng·h/mL
- Cmax ([2]; human, in vivo, po, 320 mg/m2): 3851.00 ng/mL
- Half-life ([2]; human, in vivo, po, 320 mg/m2): 9.70 h
- Tmax ([2]; human, in vivo, po, 320 mg/m2): 2.00 h
- AUC0–24hr ([2]; human, in vivo, po, 550 mg/m2): 45223.33 ± 18198.49 ng·h/mL
- Cmax ([2]; human, in vivo, po, 550 mg/m2): 4319.67 ± 2006.78 ng/mL
- Half-life ([2]; human, in vivo, po, 550 mg/m2): 17.93 ± 4.11 h
- Tmax ([2]; human, in vivo, po, 550 mg/m2): 1.67 ± 0.58 h
- AUC0–24hr [2, 3]: 24816.06 ± 14612.08 ng·h/mL
- Cmax [2, 3]: 2420.94 ± 1098.82 ng/mL
- Half-life [2, 3]: 18.40 ± 13.04 h
- Tmax [2, 3]: 6.20 ± 9.96 h

— article PMC4331064 (Investigational new drugs, 2010)
